Published values of several laboratories.
Effect on: enzyme activity
Mode: inhibitor
CDK2 with cyclin E: Cyclin-dependent kinase 2, with cyclin E (CDK2, Homo sapiens, UniProt P24941)
CDK2: Cyclin-dependent kinase 2 (CDK2, Homo sapiens, UniProt P24941)
CDK2 with cyclin A: Cyclin-dependent kinase 2, with cyclin A (CDK2, Homo sapiens, UniProt P24941)

SMILES	target	method	tested at	inhibition
CC/C(=N\NC(=O)NCc1cccc(O)c1)c1ccc(O)c(C)c1O	Cyclin-dependent kinase 2, with cyclin E1 (CDK2, Homo sapiens, UniProt P24941)		0.1 µM	-16.4%
CS(=O)(=O)Nc1cccc(-c2csc(NC(=O)CSc3nc4nccnc4c(=O)n3CCc3ccccc3)n2)c1	Cyclin-dependent kinase 2, with cyclin O (CDK2, Homo sapiens, UniProt P24941)		10 µM	8%
CCCS(=O)(=O)Nc1ccc(F)c(C(=O)c2c[nH]c3ncc(-c4ccc(Cl)cc4)cc23)c1F	CDK2 with cyclin E		1 µM	< 10%
Cn1cnc(Br)c1C1=CN(c2ncnc3[nH]cnc23)CCS1	CDK2	radiometric	50 nM	20.5%
CN(C)C1CCN(CC#Cc2nn(C3CCCC3)c3nc(NCc4ccccc4)ncc23)C1 (centres unmarked)	CDK2 with cyclin A	FRET	0.1 µM	7%
Cn1cncc1C1=CN(c2ncnc3[nH]cnc23)CCS1	CDK2	radiometric	50 nM	12.6%
C=CC(=O)Nc1cc(Nc2nccc(Nc3cc(Cl)c(F)cc3C(C)(C)O)n2)c(OC)cc1N1CC[C@@H](N(C)C)C1	CDK2 with cyclin A		1 µM	-13%
COc1cc(-c2cc(-c3ccc(N4CCNCC4)cc3)cnc2N)cc(OC)c1OC	CDK2 with cyclin A		1 µM	2%
CN1CC(Oc2cnc(C#N)cc2-c2ccn3nc(NC(=O)C4CC4)cc3c2)C1	CDK2 with cyclin E		1 µM	-13%
CSc1nc(C)c(-c2ccnc(Nc3ccc(N4CCOCC4)cc3)c2)[nH]1	CDK2		10 µM	66.4%
COc1cc2ncnc(Nc3ccc(Oc4ccccc4)cc3C)c2cc1OC	CDK2 with cyclin A		1 µM	-14%
